In ChEMBL document CHEMBL4513216, “Probing the Open Global Health Chemical Diversity Library for Multistage-Active Starting Points for Next-Generation Antimalarials” (ACS Infect Dis, 2020):

Experiment: Toxicity liver stage against HepG2, at 10uM
Type: cell-based
Parameters: test concentration 10 uM, cell line HepG2-A16-CD81EGFP
Details: human, HepG2-A16-CD81EGFP cells; read-out: INHIBITION
In short: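 Uninfected HepG2-A16-CD81EGFP cells, 3 × 10^3 per well, 1536-well, plated on prespotted compound at 10 μM final, parasite-free screening media added to match infected plates; puromycin 10 μM positive, DMSO 0.5% negative; run in parallel with 48 h PbLuc assay at 37 °C, 5% CO2; viability by CellTiter-Glo luminescence, normalized to controls.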

SMILES | cytotoxicity at 10 µM [%]
O=C(NCc1nnc2n1CCC2)c1cn(-c2cccc(Br)c2)nn1 | -4.3
CN1CCC(N2CCOC[C@H]2c2nc(-c3ccncc3)c[nH]2)CC1 | -5.15
CN(C[C@H]1CN2CC[C@H]1C[C@@H]2CNC(=O)c1ccco1)c1ccccc1 | -0.947
COCC(=O)Nc1ccc(-c2noc([C@@H]3CCCN3C(C)C)n2)cn1 | 0.994
CNC(=O)[C@@H]1[C@@H](OC(=O)Nc2ccccc2)C(=O)N(C)C12CCNCC2 | 6.38
O=C(CC1NC(N2CCc3ccccc32)=NC1=O)Nc1ccc(Cl)cc1 (centres undefined) | 1.54
COc1ccc2c(ccn2CC(=O)Nc2n[nH]c(C(C)C)n2)c1 | -6.72
O=C([C@H]1C[C@H]2OCC[C@H]2N(C(=O)c2cnccn2)C1)N1CCCCO1 | 12.7
Cn1cccc1C(=O)NCc1cnc2n1CCN(C(=O)c1ccoc1)C2 | 11.9
CN1CCCc2sc(C(=O)NCc3cccnc3)nc21 | 14.9
C[C@H]1C[C@H]2CN(C(=O)c3ccncn3)CC[C@@H]2O1 | 4.93
Cc1c(Cl)c(C(F)(F)F)nn1C(C)C(=O)NN1CCN(C)CC1 (centres undefined) | -7.85
COc1ccc(NC(C)=O)cc1S(=O)(=O)Nc1ccon1 | 1.08
CCOc1ccc(C(=O)n2cccn2)cc1 | 0.45
c1cc(CN2CCC(c3ccnc4nccn34)C2)ccn1 (centres undefined) | 1.58
CN1CCC(c2cccc(Cc3ccc(F)cc3)n2)CC1 | -3.45
Cc1nnc2n1CCN(C(=O)C1CCN(Cc3ccccc3)CC1)C2 | 1.28
O=C1NCCCCC1SCc1coc(-c2ccccc2)n1 (centres undefined) | 11.6
Cc1ccc(CNC(=O)Nc2nnc(C3CC3)s2)n1C | -1.61
Cc1cc(NC(=O)N(C)CCN2CCN(c3ccccc3)CC2)on1 | 4.79
O=S(=O)(CCCc1ccccc1)Cc1nnnn1C1CC1 | -1.01
CSc1ccc(CNCCS(=O)(=O)N2CCOCC2)cc1 | 4.83
Cn1cc(CC(=O)N2CCOC(c3nc(C(C)(C)C)n[nH]3)C2)cn1 (centres undefined) | 2.4
c1cnn(C2CN(CCCOc3ccc4c(c3)OCO4)C2)c1 | -4.73
Cc1occc1C(=O)N1CCCS1(=O)=O | -11
Cc1noc(C)c1CN(C)c1ncnc2ccccc12 | -6.4
CS(=O)(=O)N1C[C@H]2N(c3ncccn3)CCC[C@@]2(C(=O)NCC2CC2)C1 | -110

SMILES | cytotoxicity at 10 µM [%]
O=C(c1ccccc1)N1CCO[C@@H]2CN(Cc3ccc[nH]3)C[C@@H]2C1 | -98
COCC(=O)N1CCc2nc(C)nc(NC(C)C)c2CC1 | -102
O=C(NC1CC(F)(F)C1)[C@]12COC[C@H]1CN(Cc1ccsc1)C2 | -109
O=C(C1CCC1)N1CC[C@@H]2CN(Cc3cccnc3)S(=O)(=O)[C@@H]2CC1 | -109
O=C(c1ccoc1)N1CC[C@H]2C[C@@H](c3nnc(C4CC4)o3)O[C@@H]2C1 | -101
Cn1cccc1C(=O)N1CCc2ncnc(C3CC3)c2CC1 | 5.17
CC(C)c1ncc(CN2C[C@@H](CN3CCC(O)CC3)[C@@H](CO)C2)cn1 | -7.79
Cc1nc(C(C)C)sc1C(=O)N(C)Cc1nc(-c2ccccn2)no1 | -0.683
Cc1[nH]c2c(C)ccc(C)c2c1CC(=O)NC1CCCNC1=O (centres undefined) | -0.274
Cc1ccc(C(C(=O)NC(C)(C)CN2CCCC2)N(C)C)cc1 (centres undefined) | -6.93
Cc1cccc(C(=O)N2CCCCC2c2ccc(CN(C)C)cc2)c1 (centres undefined) | -0.909
Cc1ccc(C(=O)N(Cc2cccnc2)C[C@@H]2CCC(=O)N2)s1 | -77.9
O=C(c1cn(Cc2ccc(Cl)cc2)nn1)N1CCCO1 | -6.01
CCN(Cc1noc(CC(C)C)n1)Cc1ncccc1C(=O)O | -37.2
CC(CO)(CO)NC(=O)C1CCC(=O)N(Cc2ccc(Cl)cc2)C1 (centres undefined) | -4.71
Cc1cc(NCCNc2cccnc2)nc(-c2ccccc2O)n1 | 47.9
COCCc1noc(CN2CCC(c3ccccc3C(=O)O)C2)n1 (centres undefined) | -3.03
O=C1NCC2(CCCN(C(=O)CCn3cnc4ccccc43)CC2)O1 (centres undefined) | -4.8
Cc1cnn(CCC(=O)N2CCN(C(=O)C(C)C)[C@@H]3CS(=O)(=O)C[C@@H]32)c1 | 2.47
CCn1c(C)cc(C(=O)N2C[C@@H](C(=O)O)[C@H](c3ccccc3)C2)c1C | -0.173
COCCCC1CCCN(C(=O)CCc2csc(N)n2)C1 (centres undefined) | -2.66
O=C(O)C1CN(Cc2cnc(C3CCCCC3)nc2)CCO1 (centres undefined) | -6.08
CCCOCC1CCN(C(=O)c2cnc(C)nc2O)C1 (centres undefined) | -3.15
CC(C1CCN(C(=O)c2coc(CN3CCOCC3)c2)CC1)N(C)C (centres undefined) | -4.07
Cc1ccc(C)c(OCc2cc(C(=O)N(C)Cc3nonc3C)no2)c1 | -5.83
CCc1nnc(CN(CC)C(=O)C2CC(=O)N(C(C)(C)C)C2)o1 (centres undefined) | 1.56
Cc1nccn1CCC1CCN(c2ccncn2)CC1 | -9.14

SMILES | cytotoxicity at 10 µM [%]
O=C(c1cccc2ccnn12)N1CCCC1Cn1cccn1 (centres undefined) | -126
Cc1ccsc1-c1nccn1C1CC(=O)N(C(C)C)C1 (centres undefined) | -9.73
COCCCC1(CO)CCCN(C(=O)c2cnc3c(c2)CCCC3)C1 (centres undefined) | -50.2
CCn1ccnc1CN1CCN(Cc2cc(C#N)ccc2F)CC1 | -7.19
CC(C)=CCN1CCN(Cc2nccn2C)C(C)C1 (centres undefined) | -14.4
CC(C(=O)NCC(F)(F)F)N1CCC(N2CCN(C)C2=O)CC1 (centres undefined) | 5.11
COc1ccccc1C(O)CNC(=O)Nc1ccccn1 (centres undefined) | -11.9
COc1ccc(CCNC2CCCN(Cc3noc(C)n3)C2)cc1 (centres undefined) | -5.98
Cn1cc(C(=O)NCc2ccc(N3CCCC3)nc2)ccc1=O | -3.72
c1ccc(-c2nc(CNC3CCc4ncnn4C3)co2)cc1 (centres undefined) | -8.6
CC(C)c1nn(C)c(N(C)C)c1CNCCC(=O)NC1CCCC1 | -6.63
CC(C)COCC(NC(=O)c1cccnc1)c1ccco1 (centres undefined) | -12.1
Cc1[nH]ncc1C(=O)N1CCN(CC(O)C(C)(C)C)CC1 (centres undefined) | -0.00964
O=C(c1cnccn1)N1C[C@@H]2CCN(c3cnccn3)C[C@@H]2C1 | -100
Cc1csc(CN2CCC[C@]3(C[C@@H](OCC4CC4)CO3)C2)n1 | -134
CC(C)CN1CCC2(C1)CN(S(=O)(=O)c1cn(C)cn1)C2 | -116
CN(Cc1ccco1)[C@@H]1CN(Cc2nccn2C)[C@@H]2CCCO[C@H]12 | -67.9
CC(C)N1CCOCC2(CCN(c3cnccn3)CC2)C1 | -109
CNC(=O)[C@H]1C[C@@H]2CN(S(=O)(=O)c3ccc(F)cc3)C[C@@H]2N1C | -2.97
OCCOCc1n[nH]c2c1CN(Cc1ccccn1)C2 | -112
Cc1ccc(C(=O)N2CC[C@]3(C[C@@H](OCc4ccccn4)CO3)C2)nc1 | -74.6
c1cc(CN2CCCn3cnc(COCC4CC4)c3C2)co1 | -74.2
N#Cc1cccc(CN2C[C@H](NC(=O)C3CC3)[C@H]3OCCC[C@H]32)c1 | -0.155
CCOCCCNC(=O)c1nc2c(s1)CCCN2c1ccc(C)nn1 | 13.5
CCCS(=O)(=O)N1C[C@@H]2C[C@H](C(=O)N3CCCC3)[C@H](C1)O2 | -6.28
